From ChEMBL document CHEMBL2034969, “Bioactive carbazole alkaloids from Clausena wallichii roots” (J Nat Prod, 2012)
pIC50: −log10 of the molar value. Converted amounts (≈) assume the structure as drawn. The source made the active and inactive calls. No cut-off for these calls is given here.

Tests used:
[1] = test system: Escherichia coli; experiment: Antibacterial activity against Escherichia coli TISTR 780 by broth dilution method; type: functional
In short: (§1)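 MIC found by 2-fold serial dilution in Mueller Hinton broth following CLSI (2002) recommendations. Test substances dissolved in DMSO. Vancomycin and gentamycin run as reference drugs.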

[2] = test system: NCI-H187; experiment: Cytotoxicity against human NCI-H187 cells by resazurin reduction assay; type: functional, cell-based; details: for pIC50: Homo sapiens, NCI-H187, read-out: IC50; for IC50: nci-h187
[3] = test system: Staphylococcus aureus; experiment: Antibacterial activity against Staphylococcus aureus TISTR 1466 by broth dilution method; type: functional; in short: as §1
[4] = test system: KB; experiment: Cytotoxicity against human KB cells by resazurin reduction assay; type: functional, cell-based; details: for pIC50: Homo sapiens, KB, read-out: IC50; for IC50: kb
[5] = test system: MCF7; experiment: Cytotoxicity against human MCF7 cells by resazurin reduction assay; type: functional, cell-based; details: for pIC50: Homo sapiens, MCF7, read-out: IC50; for IC50: mcf7
[6] = test system: Salmonella typhimurium; experiment: Antibacterial activity against Salmonella typhimurium TISTR 292 by broth dilution method; type: functional, Salmonella enterica subsp. enterica serovar Typhimurium; in short: as §1
[7] = test system: Staphylococcus aureus; experiment: Antibacterial activity against methicillin-resistant Staphylococcus aureus SK1 by broth dilution method; type: functional
[8] = Salmonella enterica subsp. enterica serovar Typhimurium

Molecule	MIC [1]	pIC50 [2]	MIC [3]	pIC50 [4]	pIC50 [5]	MIC ([6]; Salmonella enterica) [µg/mL]	MIC [7]	IC50 [4]	IC50 [5]	IC50 [2]	MIC [6, 8]
COc1cc2[nH]c3ccccc3c2cc1O	128 µg/mL (≈ 600 µM)	4.56	inactive	3.67	4.50	128 (≈ 600 µM)	inactive				
COC(=O)c1ccc2[nH]c3ccccc3c2c1	128 µg/mL (≈ 568 µM)	4.02	inactive	4.22	3.77	128 (≈ 568 µM)	inactive				
COc1ccc2c(c1)[nH]c1cc(O)c(C=O)cc12	inactive	4.34	inactive	3.74	4.16	128 (≈ 531 µM)	128 µg/mL (≈ 531 µM)				
COc1ccc2c(c1)[nH]c1c(CC=C(C)C)c(O)c(C=O)cc12	128 µg/mL (≈ 414 µM)	4.37	inactive		4.27	128 (≈ 414 µM)	inactive	Not Active			
CC(C)=CCc1c(O)c(C=O)cc2c1[nH]c1cc(O)ccc12 [7-HYDROXYHEPTAPHYLLINE]	64 µg/mL (≈ 217 µM)	4.71	8 µg/mL (≈ 27.1 µM)	3.97		64 (≈ 217 µM)	4 µg/mL (≈ 13.5 µM)		Not Active		
CC1(C)C=Cc2c(ccc3[nH]c4cc(O)c(C=O)cc4c23)O1 [CLAURAILAS D]	64 µg/mL (≈ 218 µM)	4.22	inactive	3.53	4.18	128 (≈ 436 µM)	128 µg/mL (≈ 436 µM)				
Cc1cc2c([nH]c3ccc4c(c32)C=CC(C)(C)O4)c(-c2c(O)c(C)cc3c2[nH]c2ccc4c(c23)C=CC(C)(C)O4)c1O [CLAUSENAWALLINE A]	inactive		64 µg/mL (≈ 115 µM)			128 (≈ 230 µM)	128 µg/mL (≈ 230 µM)				
COc1cc2[nH]c3c(CC=C(C)C)c(O)c(C=O)cc3c2c(-c2cc3c(cc2O)[nH]c2ccccc23)c1O [CLAUSENAWALLINE B]	128 µg/mL (≈ 253 µM)		8 µg/mL (≈ 15.8 µM)			128 (≈ 253 µM)	16 µg/mL (≈ 31.6 µM)				
Cc1cc2c([nH]c3ccc4c(c32)C=CC(C)(C)O4)c2c1OC(C)(C)C=C2 [CLAUSENAWALLINE C]	128 µg/mL (≈ 371 µM)		inactive			128 (≈ 371 µM)	inactive	Not Active	Not Active	Not Active	
COc1ccc2c(c1)[nH]c1cc(OC)c(O)cc12 [CLAUSENAWALLINE D]	128 µg/mL (≈ 526 µM)		inactive			128 (≈ 526 µM)	inactive				
COc1cc2[nH]c3ccc(O)c(-c4c(O)c(C)cc5c4[nH]c4ccc6c(c45)C=CC(C)(C)O6)c3c2cc1C [CLAUSENAWALLINE E]	128 µg/mL (≈ 254 µM)		8 µg/mL (≈ 15.9 µM)			128 (≈ 254 µM)	8 µg/mL (≈ 15.9 µM)				
COC(=O)c1cc2c([nH]c3ccccc32)c(O)c1-c1c(O)c(C=O)cc2c1[nH]c1cc(OC)ccc12 [CLAUSENAWALLINE F]	128 µg/mL (≈ 266 µM)	5.35	64 µg/mL (≈ 133 µM)	4.99	4.21		64 µg/mL (≈ 133 µM)				inactive
COC(=O)c1ccc2[nH]c3cc(OC)ccc3c2c1 [CLAUSINE C]	inactive		inactive			128 (≈ 501 µM)	inactive	Not Active	Not Active	Not Active	
COC(=O)c1cc2c(cc1OC)[nH]c1ccccc12 [CLAUSINE L]	128 µg/mL (≈ 501 µM)		inactive			128 (≈ 501 µM)	inactive	Not Active	Not Active	Not Active	
COC(=O)c1cc2c(cc1OC)[nH]c1cc(OC)ccc12 [CLAUSZOLINE C]	128 µg/mL (≈ 449 µM)		inactive			128 (≈ 449 µM)	inactive	Not Active	Not Active	Not Active	
COc1ccc2c(c1)[nH]c1ccc(C=O)cc12 [CLAUSZOLINE K]	128 µg/mL (≈ 568 µM)		inactive				128 µg/mL (≈ 568 µM)	Not Active	Not Active	Not Active	inactive
COc1cccc2c1C(=O)c1c(O)c3c(c(O)c1C2=O)C[C@@](O)(C(=O)CO)C[C@@H]3O[C@H]1C[C@H](N)[C@H](O)[C@H](C)O1 [DOXORUBICIN]		7.00		5.77	4.77						
Cc1c2ccncc2c(C)c2c1[nH]c1ccccc12 [ELLIPTECINE]		5.51		5.28							
COc1cc2[nH]c3ccccc3c2cc1C=O [GLYCOSININE]	inactive	4.74	inactive	3.99	3.95	128 (≈ 568 µM)	128 µg/mL (≈ 568 µM)				
Cc1cc2c([nH]c3ccccc32)c2c1OC(C)(C)C=C2 [GRINIMIBINE]	128 µg/mL (≈ 486 µM)	4.23	inactive	3.58	4.54		inactive				inactive
CC(C)=CCc1c(O)c(C=O)cc2c1[nH]c1ccccc12 [HEPTAPHYLLINE]	128 µg/mL (≈ 458 µM)	4.69	inactive	4.03	3.77	128 (≈ 458 µM)	inactive				
COc1ccc2c(c1)[nH]c1cc(OC)c(C=O)cc12 [LANSINE]	128 µg/mL (≈ 501 µM)		inactive				inactive	Not Active	Not Active	Not Active	inactive
O=Cc1cc2c(cc1O)[nH]c1ccccc12 [MUKONAL]	128 µg/mL (≈ 606 µM)		inactive			128 (≈ 606 µM)	64 µg/mL (≈ 303 µM)	Not Active	Not Active	Not Active	
COC(=O)c1cc2c(cc1O)[nH]c1ccccc12 [MUKONIDINE]	128 µg/mL (≈ 531 µM)	3.87	64 µg/mL (≈ 265 µM)		3.69	32 (≈ 133 µM)	64 µg/mL (≈ 265 µM)	Not Active			
CN[C@H](CC(C)C)C(=O)N[C@H]1C(=O)N[C@@H](CC(N)=O)C(=O)N[C@H]2C(=O)N[C@H]3C(=O)N[C@H](C(=O)N[C@H](C(=O)O)c4cc(O)cc(O)c4-c4cc3ccc4O)[C@H](O)c3ccc(c(Cl)c3)Oc3cc2cc(c3O[C@@H]2O[C@H](CO)[C@@H](O)[C@H](O)[C@H]2O[C@H]2C[C@](C)(N)[C@H](O)[C@H](C)O2)Oc2ccc(cc2Cl)[C@H]1O [VANCOMYCIN]			0.25 µg/mL (≈ 0.173 µM)								
GENTAMICIN	0.25 µg/mL										0.125 µg/mL
